Test results reported in publication PMC7857643 (ACS chemical biology, 2016).
Substitutions are numbered along the chain they refer to. Values joined by “and” are separate entries in the source; they are usually repeats but may differ in a detail not shown here. Identical values can stand only once.

Columns and labels:
[1] = biological target: T1, mTDP2 8M (5M + E242G, S244A, R316G) (Mus musculus, UniProt Q9JJX7, E242G/I281T/K282R/P318T/Q278R/R316G/S244A/Y321C); assay: Recombinant TDP2 assay, mouse TDP2 8M mutant; format: biochemical; settings: IC50 mTDP2 8M, mouse TDP2 with eight human mutations
T1 sequence (Q9JJX7 1-370 E242G/S244A/Q278R/I281T/K282R/R316G/P318T/Y321C): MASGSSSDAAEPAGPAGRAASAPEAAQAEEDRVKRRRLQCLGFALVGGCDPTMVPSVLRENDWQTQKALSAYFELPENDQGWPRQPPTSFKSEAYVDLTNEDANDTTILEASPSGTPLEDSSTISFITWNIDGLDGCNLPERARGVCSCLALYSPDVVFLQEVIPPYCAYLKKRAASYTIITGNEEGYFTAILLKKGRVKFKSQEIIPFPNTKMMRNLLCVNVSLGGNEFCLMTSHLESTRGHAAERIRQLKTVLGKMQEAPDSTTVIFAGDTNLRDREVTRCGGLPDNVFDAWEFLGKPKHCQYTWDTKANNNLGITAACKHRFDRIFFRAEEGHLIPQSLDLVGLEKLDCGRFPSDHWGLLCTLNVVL

DT40 TDP2 KO cells = assay: Drug combination with etoposide in DT40 TDP2 KO cells; format: cell-based, chicken
Procedure, shortened: (§1)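 DT40 cells (TDP2-knockout, with or without human TDP2 complementation) seeded at 200 cells/well and exposed continuously to the test compound plus etoposide (or camptothecin) across concentration ranges for 72 h, in triplicate. Viability read at 72 h by ATPlite luminescence after 5 min. Viability was the ATP level of treated cells over untreated cells × 100.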

TK6 TDP2 KO cells = assay: Drug combination with etoposide in TK6 TDP2 KO cells; format: cell-based, human
[2] = test system: DU145 prostate cancer cells; assay: Cell viability / drug combination with etoposide in DU145 cells; format: cell-based, human
[3] = test system: DT40 avian lymphoblastoid cells; assay: Drug combination with etoposide in DT40 cells; format: cell-based, chicken
DT40 hTDP2 cells = assay: Drug combination in TDP2 knockout DT40 cells complemented with human TDP2; format: cell-based, chicken
Procedure, shortened: as §1

[4] = biological target: T2, mTDP2 5M (Q278R, I281T, K282R, P318T, Y321C) (Mus musculus, UniProt Q9JJX7, I281T/K282R/P318T/Q278R/Y321C); assay: Recombinant TDP2 assay, mouse TDP2 5M mutant; format: biochemical
T2 sequence (Q9JJX7 1-370 Q278R/I281T/K282R/P318T/Y321C): T1 sequence (Q9JJX7 1-370 E242G/S244A/Q278R/I281T/K282R/R316G/P318T/Y321C) with G242E, A244S, G316R

[5] = biological target: native endogenous avian TDP2 in DT40 whole cell extracts (Gallus gallus, UniProt F1NW29); assay: TDP2 assay with DT40 whole cell extracts; format: biochemical, chicken; settings: Supporting Information Figure 1
Sequence of native endogenous avian TDP2 in DT40 whole cell extracts (F1NW29 whole entry): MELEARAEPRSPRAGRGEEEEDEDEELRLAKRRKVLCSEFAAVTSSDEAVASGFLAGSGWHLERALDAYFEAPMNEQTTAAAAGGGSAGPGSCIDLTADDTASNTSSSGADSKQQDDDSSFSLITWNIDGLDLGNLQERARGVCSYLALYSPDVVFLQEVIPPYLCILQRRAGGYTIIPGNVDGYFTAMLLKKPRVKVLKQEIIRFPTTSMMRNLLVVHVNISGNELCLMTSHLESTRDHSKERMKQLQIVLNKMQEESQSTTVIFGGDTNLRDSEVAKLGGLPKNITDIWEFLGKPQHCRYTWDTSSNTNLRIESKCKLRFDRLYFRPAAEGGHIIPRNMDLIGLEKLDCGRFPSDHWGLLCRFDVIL

recombinant human TDP2 = biological target: T3, recombinant human TDP2 (Homo sapiens, UniProt O95551); assay: Kinetics experiments; format: biochemical
T3 sequence (O95551 1-362): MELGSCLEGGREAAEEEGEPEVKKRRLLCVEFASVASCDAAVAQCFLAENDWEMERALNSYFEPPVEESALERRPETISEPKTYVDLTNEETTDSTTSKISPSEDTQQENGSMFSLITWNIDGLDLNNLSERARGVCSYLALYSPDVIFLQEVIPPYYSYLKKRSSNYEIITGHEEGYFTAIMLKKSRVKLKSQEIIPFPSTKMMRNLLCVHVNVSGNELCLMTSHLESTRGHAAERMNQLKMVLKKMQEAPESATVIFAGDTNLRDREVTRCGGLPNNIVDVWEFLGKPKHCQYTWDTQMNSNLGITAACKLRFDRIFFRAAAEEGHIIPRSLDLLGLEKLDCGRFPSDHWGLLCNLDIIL
Procedure, shortened: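 Recombinant TDP2 at 10 pM was incubated at RT with 5, 10, 20 or 800 nM unlabeled TY19 substrate, spiked with 1 nM 32P-labeled TY19, with 0, 30, 50 or 150 nM test compound. Time-course reactions were resolved on 16% denaturing PAGE. Initial velocities from linear fits went into a Lineweaver–Burk plot.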

C. elegans TDP2 (cTDP2) = assay: Recombinant TDP2 assay, C. elegans TDP2; format: biochemical; settings: full-length C. elegans TDP2
mTDP2 9M (8M + H323L) = biological target: T4, mTDP2 9M (8M + H323L) (Mus musculus, UniProt Q9JJX7, E242G/H323L/I281T/K282R/P318T/Q278R/R316G/S244A/Y321C); assay: biochemical
T4 sequence (Q9JJX7 1-370 E242G/S244A/Q278R/I281T/K282R/R316G/P318T/Y321C/H323L): T1 sequence (Q9JJX7 1-370 E242G/S244A/Q278R/I281T/K282R/R316G/P318T/Y321C) with H323L

zebrafish TDP2 (zTDP2) = assay: Recombinant TDP2 assay, zebrafish TDP2; format: biochemical, D. rerio; settings: full-length zebrafish TDP2
mTDP2 WT = biological target: T5, mTDP2 WT (Mus musculus, UniProt Q9JJX7); assay: Recombinant TDP2 assay, mouse TDP2 wild type; format: biochemical
T5 sequence (Q9JJX7 1-370): T1 sequence (Q9JJX7 1-370 E242G/S244A/Q278R/I281T/K282R/R316G/P318T/Y321C) with G242E, A244S, R278Q, T281I, R282K, G316R, T318P, C321Y

[6] = biological target: T6, human cellular TDP2 in HT29 whole cell extracts (Homo sapiens, UniProt O95551); assay: TDP2 assay with whole cell extracts from HT29 cells; format: biochemical; settings: Supporting Information Figure 1
T6 sequence (O95551 1-362): T3 sequence (O95551 1-362)
Procedure, shortened: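 1 × 10^7 human cells were lysed 15 min on ice and spun at 12,000g for 10 min; protein was measured and extracts were stored at −80 °C. Extract at 10–20 μg/mL (30–40% cleavage) was incubated with 1 nM 32P-labeled 5′-phosphotyrosyl 18-mer DNA and test compound for 15 min at RT in pH 7.5 Tris/KCl/MgCl2 buffer. Products were run on 16% denaturing PAGE and quantified by densitometry.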

[7] = test system: TK6 human lymphoblastoid cells (TK6 WT); assay: Drug combination with etoposide in TK6 cells; format: cell-based; settings: increasing concentrations of ETP
Procedure, shortened: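 TK6 wild-type lymphoblastoid cells seeded at 10,000 cells/well and exposed continuously to the test compound combined with increasing etoposide concentrations for 72 h, in triplicate. ATPlite luminescence read at 72 h after 5 min incubation. Viability was expressed as a percentage of the ATP level in untreated cells.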

[8] = biological target: T7, recombinant human TDP2 (REC hTDP2) (Homo sapiens, UniProt O95551); assay: Recombinant TDP2 assay; format: biochemical
T7 sequence (O95551 1-362): T3 sequence (O95551 1-362)

N#Cc1ccc2cc3c(=O)[nH]c(=O)nc-3n(-c3cccc(-c4nnn[nH]4)c3)c2c1 [Compound 1, 2,4-Dioxo-10-[3-(1H-tetrazol-5-yl)phenyl]pyrimido[4,5-b]-quinoline-8-carbonitrile]
IC50 [1]: 710 nM and 580 nM | synergy with ETP (DT40 TDP2 KO cells): synergy was greatly reduced | synergy with ETP (TK6 TDP2 KO cells): synergy was not observed | synergy with ETP [2]: synergistic effect | combination effect with ETP ([2]; 5 μM ETP): supra-additive effect | cells killed in combination with ETP ([2]; 1 in combination with 1 μM of ETP): over 90% | cytotoxicity by itself ([2]; up to 50 μM, 72 h): not cytotoxic | synergy with ETP [3]: showed synergy | synergy with camptothecin (DT40 hTDP2 cells; ETP replaced by camptothecin, Supporting Information Figure 4): not observed | synergy with ETP (DT40 hTDP2 cells; increasing concentrations of ETP): synergistic effect | IC50 [4]: 1200 ± 100 nM | activity against native endogenous avian TDP2 in DT40 whole cell extracts [5]: active | kcat (recombinant human TDP2; 30 nM of 1): 2.75 s⁻¹ | kcat (recombinant human TDP2; 50 nM of 1): 2.71 s⁻¹ | kcat (recombinant human TDP2; 150 nM of 1): 3.03 s⁻¹ | mode of inhibition of hTDP2 (recombinant human TDP2; Lineweaver double-reciprocal plot): competitive inhibitor | resistance of cTDP2 to the drug (C. elegans TDP2 (cTDP2)): at least 3 orders of magnitude | IC50 (mTDP2 9M (8M + H323L)): 29 ± 10 nM | resistance of zTDP2 to the drug (zebrafish TDP2 (zTDP2)): at least 3 orders of magnitude | IC50 (mTDP2 WT): > 111000 nM | activity against human cellular TDP2 in HT29 whole cell extracts [6]: confirmed | combination effect with ETP [7]: supra-additive effect

N#Cc1ccc2cc3c(=O)[nH]c(=O)nc-3n(-c3ccccc3)c2c1 [Compound 3, 2,4-Dioxo-10-phenyl-pyrimido[4,5-b]quinoline-8-carbonitrile]
synergy with ETP [2]: synergistic effect

O=c1nc2n(-c3ccc(O)cc3)c3cc(Cl)ccc3cc-2c(=O)[nH]1 [Compound 4, 8-Chloro-10-(4-hydroxyphenyl)pyrimido[4,5-b]quinoline-2,4-dione]
decrease of potency against hTDP2 ([8]; 4 relative to 2 (cyano replaced by chloro)): 27 fold

O=c1nc2n(-c3ccccc3)c3ccccc3cc-2c(=O)[nH]1 [Compound 5, 10-Phenylpyrimido[4,5-b]quinoline-2,4(3H,10H)-dione]
additional loss of potency against hTDP2 ([8]; 5 relative to 4 (chloro removed)): 18 fold

COc1cc([C@@H]2c3cc4c(cc3[C@@H](O[C@@H]3O[C@@H]5CO[C@@H](C)O[C@H]5[C@H](O)[C@H]3O)[C@H]3COC(=O)[C@H]23)OCO4)cc(OC)c1O [ETP, etoposide, reference compound]
cells killed by ETP by itself ([2]; 1 μM ETP alone): around 50%
